In PMC8934255 (Cell chemical biology, 2021):

Key:
[1] = biological target: Pax2 (Mus musculus, UniProt P32114); type: cell-based; conditions: for Fold reduction (FR) of luminescence relative to vehicle treated Pax2 transfected PRS4-Luc cells: at 1.56 μM
[2] = tested on: BRE-Luc cells; experiment: BRE-Luc counter screen; type: cell-based, human; conditions: for Selectivity in PRS4-Luc cells over BRE-Luc cells: 8-point titration, fresh powder, duplicate
Method in brief: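 Clonal HEK293 cells with an integrated BRE-Luc reporter, kept in DMEM with 10% FBS at 37°C and 5% CO2, were prepared like the PRS4-Luc cells. 6 × 10^3 cells/well (384-well) went onto plates pre-dosed with test compound or DMSO, in 8-point titrations in duplicate from fresh powder. Plates were incubated overnight, then Steady-Glo was added and luminescence read.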

[3] = Microsomal stability assay with NADPH-fortified mouse liver microsomes; type: in vitro ADME; conditions: for Half-life estimation in mouse liver microsomes: 1 μM compound, NADPH fortified, 5-60 min
Method in brief: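 1μM test compound was incubated with 200μg pooled mouse liver microsomes in phosphate buffer (3.3mM MgCl2) with 4mg NADPH. Samples taken at 5, 10, 15, 30, 45 and 60 minutes were quenched with cold acetonitrile. After protein precipitation, supernatants were analyzed by LC/MS/MS and percent remaining plotted over time. Verapamil served as the high-clearance control.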

[4] = tested on: Avpr2; experiment: RT-PCR of Avpr2 expression in IMCD cells in high salt; type: cell-based, mouse; conditions: 5 μM, 500 mOsm/kg, 24 hours
[5] = tested on: Pax2 binding site at the AVPR2 promoter; experiment: ChIP at the AVPR2 promoter in IMCD cells in high salt; type: cell-based, mouse; conditions: 5 μM, high salt 24 hours
Method in brief: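 Mouse mIMCD3 cells in triplicate were pretreated 4 h with DMSO or 5 μM test compound (per figure legend). They were then kept 24 h in control medium or NaCl-supplemented medium (500 mOsm/kg), with or without compound. Chromatin immunoprecipitation was followed by real-time PCR with primers for the Pax2 binding site at the AVPR2 promoter. Antibodies included PTIP, H3K4me3 and RNA Pol II CTD.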

[6] = tested on: UTA1/3; experiment: RT-PCR of UTA1/UTA3 mRNA in IMCD cells in high salt; type: cell-based, mouse; conditions: 5 μM, high salt 24 hours
[7] = tested on: Pax8 binding site at the Slc14a2 promoter; experiment: ChIP at the Slc14a2 promoter and Pax8 western blot in IMCD cells in high salt; type: cell-based, mouse; conditions: 5 μM, high salt 24 hours
[8] = tested on: Pax2, Pax8, PTIP; experiment: Western blot of Pax2, Pax8 and PTIP protein levels in IMCD cells; type: cell-based, mouse; conditions: 5 μM, mIMCD cells
Method in brief: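 Mouse IMCD cells were cultured 24 h in normal or high-salt medium with DMSO or 5 μM test compound. Lysates were western blotted for Pax2, Pax8 and PTIP.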

[9] = tested on: Pax2; conditions: at 10 μM; ref Grimley et al., 2017; cited from earlier work
[10] = biological target: Pax5 (Homo sapiens, UniProt Q02548); experiment: PRS4-Luc luciferase reporter assay, Pax5 activation; type: cell-based; conditions: compared with Pax2
[11] = biological target: Pax8 (Homo sapiens, UniProt Q06710); experiment: PRS4-Luc luciferase reporter assay, Pax8 activation; type: cell-based; conditions: compared with Pax2
[12] = In vivo pharmacokinetics, plasma clearance in mice; set-up: species or system mouse
Method in brief: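 Mice got one dose of test compound formulated at 3mg/mL in PBS with 20% DMSO and 50% PEG-400, given intravenously (5 mg/kg) or orally (15 mg/kg). Blood was drawn at 0.5, 2, 4 and 7 h and plasma isolated by centrifugation. Compound was measured by LC-MS/MS and plasma concentration plotted semi-logarithmically against time.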

[13] = tested on: Pax2 expressing RCC; experiment: Phospho-histone H3 immunoblot; type: cell-based, human; conditions: 24 hours, vs vehicle
Method in brief: (§1)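 Human RCC or SKOV-3 cells (RPMI 1640, 10% FBS) or HEK293 cells (DMEM, 10% FBS) were seeded at 5.0 × 10^4 cells/well and attached overnight. Cells had 24 h of increasing test compound concentrations or DMSO. Lysates were boiled 5 min at 95°C in 2X SDS buffer, separated on 8% or 15% gels, transferred to PVDF at 4°C and probed for phospho-H3 (Ser10), total H3 and β-actin. Significance was by ANOVA with Dunnett's test versus vehicle.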

[14] = tested on: ovarian carcinoma (SKOV-3) cells; experiment: Phospho-histone H3 immunoblot in Pax2-negative SKOV-3 cells; type: cell-based, human; conditions: each concentration tested, 24 hours, vs vehicle (DMSO)
Method in brief: as §1

[15] = tested on: HEK293 cells; experiment: Phospho-histone H3 immunoblot in HEK293 cells lacking Pax2; type: cell-based, human; conditions: increasing concentrations, 24 hours
Method in brief: as §1

[16] = tested on: Pax2-positive RCC cells; experiment: Luciferase ATP; type: cell-based, human; conditions: each concentration tested, 18 hours
[17] = tested on: Pax2-negative SKOV-3 cells; experiment: Luciferase ATP; type: cell-based, human; conditions: only at 15 μM, tenfold the IC50, 18 hours
[18] = tested on: Cdh6; experiment: Immunoblot of Cdh6 and Pax2 protein in Pax2-positive RCC; type: cell-based, human; conditions: 24 hours
Method in brief: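 Pax2-positive human RCC cells grown in RPMI 1640 with 10% FBS were seeded at 5.0 × 10^4 cells/well, attached overnight, then exposed 24 h to increasing test compound concentrations or DMSO. Whole-cell lysates in 2X SDS buffer were run on SDS-PAGE, transferred to PVDF and probed for Cdh6, Pax2 and β-actin with ECL and film detection. Cdh6 densitometry was normalized to β-actin per lane.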

[19] = tested on: Pax proteins; experiment: Phosphorylation of Pax proteins in cell systems; type: cell-based; conditions: Fig. S2

Sequence of Pax2 (Mus musculus, UniProt P32114) (P32114 1-391 isoform P32114-2): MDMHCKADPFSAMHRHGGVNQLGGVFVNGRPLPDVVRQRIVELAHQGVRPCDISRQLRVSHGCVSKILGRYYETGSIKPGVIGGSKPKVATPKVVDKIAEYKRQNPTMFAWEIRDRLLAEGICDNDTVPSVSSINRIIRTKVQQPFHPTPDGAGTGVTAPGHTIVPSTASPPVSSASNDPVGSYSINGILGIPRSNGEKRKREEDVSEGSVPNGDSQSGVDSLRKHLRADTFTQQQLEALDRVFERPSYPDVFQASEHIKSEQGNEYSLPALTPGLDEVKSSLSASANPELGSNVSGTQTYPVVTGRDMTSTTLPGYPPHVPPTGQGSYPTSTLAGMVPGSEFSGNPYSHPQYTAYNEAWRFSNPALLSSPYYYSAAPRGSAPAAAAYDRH
Sequence of Pax8 (Q06710 whole entry, species assumed): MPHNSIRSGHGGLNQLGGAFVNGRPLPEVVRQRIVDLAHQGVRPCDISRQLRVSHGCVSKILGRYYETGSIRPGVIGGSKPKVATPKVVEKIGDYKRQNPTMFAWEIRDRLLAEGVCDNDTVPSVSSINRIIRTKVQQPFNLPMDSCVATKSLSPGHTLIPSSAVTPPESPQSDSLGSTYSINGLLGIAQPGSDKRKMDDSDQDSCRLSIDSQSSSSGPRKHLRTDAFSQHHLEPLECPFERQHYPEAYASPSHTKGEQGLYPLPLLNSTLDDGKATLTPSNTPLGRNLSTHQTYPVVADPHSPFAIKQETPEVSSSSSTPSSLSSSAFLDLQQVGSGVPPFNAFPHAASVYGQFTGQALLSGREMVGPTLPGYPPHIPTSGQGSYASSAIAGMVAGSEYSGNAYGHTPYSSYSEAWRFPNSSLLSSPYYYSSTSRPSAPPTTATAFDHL
Sequence of Pax5 (Q02548 whole entry, species assumed): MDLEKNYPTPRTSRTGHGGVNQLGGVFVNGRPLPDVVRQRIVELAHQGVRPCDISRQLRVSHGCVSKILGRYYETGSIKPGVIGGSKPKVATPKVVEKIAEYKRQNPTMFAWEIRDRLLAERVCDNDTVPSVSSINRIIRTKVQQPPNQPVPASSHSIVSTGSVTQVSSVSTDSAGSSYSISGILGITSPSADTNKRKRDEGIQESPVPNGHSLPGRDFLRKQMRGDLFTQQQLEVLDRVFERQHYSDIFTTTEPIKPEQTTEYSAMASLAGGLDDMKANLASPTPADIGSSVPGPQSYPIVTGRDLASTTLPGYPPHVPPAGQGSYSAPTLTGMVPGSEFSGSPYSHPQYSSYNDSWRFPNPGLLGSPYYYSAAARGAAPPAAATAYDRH

SMILES	Fold reduction (FR) of luminescence relative to vehicle treated Pax2 transfected PRS4-Luc cells [1]	Selectivity in PRS4-Luc cells over BRE-Luc cells [2]	Half-life estimation in mouse liver microsomes [3]	Increased Avpr2 expression in response to high salt [4]	Histone H3K4me3 and RNA PolII recruitment at the AVPR2 promoter (ChIP) [5]	Increased Pax2 binding to the Avpr2 promoter in high salt (ChIP) [5]	Recruitment of PTIP at the AVPR2 promoter (ChIP) [5]	Increased UTA1/3 mRNA expression in high salt [6]	Increased H3K4me3 and PolII binding at the Slc14a2 promoter (ChIP) [7]	Pax8 protein levels or binding to the Slc14a2 promoter [7]	Recruitment of PTIP and the H3K4 methyltransferase complex at the Slc14a2 promoter (ChIP) [7]	Pax2, Pax8, or PTIP protein levels [8]	other results
Cc1nc2ncnn2c(N2CCN(c3ccc(Cl)cc3)CC2)c1C [BG-2]	0.78	selective activity	46.24 min	significantly inhibited	prevented	no effect	inhibited	significantly inhibited	prevent	no effect	inhibit	did not affect	Stability in vitro, rank among the three compounds ([3]; mouse liver microsomes): most stable in vitro
CCc1c(C)nc2ncnn2c1Nc1ccc(Cl)cc1 [BG-3]	0.82	selective activity	25.39 min										Signs of cytotoxicity in counter screen ([2]; PRS4-Luc and BRE-Luc cells, up to 50 μM): did not indicate signs of cytotoxicity
COc1ccccc1C(=O)Nc1ccc(C(=O)Nc2ccccc2C(=O)O)cc1 [EG1]													Maximal inhibition of Pax2 [9]: approximately 50%
Cc1ccc(C)c(N2CCN(c3c(C)c(C)nc4ncnn34)CC2)c1 [BG-1]	0.58	selective activity	7.89 min	significantly inhibited	prevented	no effect	inhibited	significantly inhibited	prevent	no effect	inhibit	did not affect	Change of IC50 of BG1 in combination with EG1 ([1]; fixed 10 μM EG1, Prs4-Luc reporter cells, Fig. S3): reduce the IC50; Inhibition of Pax5 activation of the PRS4-Luc reporter [10]: similarly inhibited; Inhibition of Pax8 activation of the PRS4-Luc reporter [11]: similarly inhibited; Stability in vivo, rank among the three compounds ([12]; IV 5 mg/kg or PO 15 mg/kg, plasma 0.5-7 h): most stable compound in vivo; Rate of plasma clearance compared to the other two compounds ([12]; intravenous 5 mg/kg single dose): lowest rate of clearance; pHH3 levels ([13]; 1.5 μM): significant reduction; pHH3 levels ([13]; 15 μM): significant reduction; pHH3 levels [14]: no significant change; pHH3 levels [15]: did not significantly change; Percentage of viable cells (ATP luminescence) [16]: significantly and dose-dependently lowered; Metabolically active cells (ATP luminescence) [17]: significant drop; Cdh6 protein levels ([18]; 1.5 μM): significant reduction; Pax2 protein levels ([18]; 1.5 μM): no effect; Pax2 protein levels ([18]; 15 μM): also reduced; Effect on the phosphorylation of Pax proteins [19]: could not determine any discernible effects
